The text below walks through data of publication PMC2740628 (Colloids and surfaces. B, Biointerfaces, 2009).

Like-named read-outs stand apart in the source and are kept apart here.

Data set [1] has as its system B16F10 mouse melanoma cell line. Put plainly: MTT-based cytotoxicity test. To be noted: for EC50: read-out: Cytotoxicity EC50, B16F10, 24 h exposure, MTT, range 1 μM to 250 μM; for Cytotoxicity (in words): B16F10, 24 h, 1 μM to 250 μM. In kind it is cell-based. The procedure, abridged:
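B16F10 cells were grown in D-MEM with 10% FCS, antibiotics and glutamine at 37 °C, 5% CO2. Cells were seeded at 2.5–3.0 × 10^4/mL and grown for 16–24 h. Compounds were added from DMSO/PBS (DMSO below 1% final) at 1–250 μM for 24 h, with octylthioglucoside as positive control. MTT was applied for 3 h, formazan was dissolved with SDS (pH 5.5) and read at 540 nm the next day. EC50 came from dose-response curves, run in triplicate.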
In general terms: Tetrazolium assays rely on reduction of a dye to a coloured formazan, in cell work by metabolically active cells.

The test system of data set [2] is Rabbit red blood cells. Kind of data set: Haemolytic activity test. The format is cell-based. As to conditions: for EC50: 2 h, 37 °C; for Haemolytic activity (in words): 7 μM to 3.3 mM. An outline of the steps:
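Rabbit erythrocytes (2% in PBS) were tested in PBS alone or in PBS with 20% fetal bovine serum. Compounds were dissolved in DMSO, then PBS (DMSO at most 5% final) and tested from 7 μM to 3.3 mM. After 2 h at 37 °C, cells were pelleted at 700g for 10 min. Released haemoglobin was read at 540 nm. The value reported is the lowest concentration giving 50% haemolysis.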

The subject of another data set is B16F10 cells. To be noted: cited from earlier work.
The test system of data set [3] is Rabbit red blood cells. As to conditions: at 3.3 mM (highest concentration), data reported previously ref 15; cited from earlier work.
A short description of data set [4]: DPH steady-state fluorescence anisotropy, membrane partitioning. In kind it is physicochemical. As to conditions: for Membrane partition coefficient K (DPPC bilayers / aqueous phase): calculated with equation 2 from the depression of Tm, surfactant 0-20 μM; for Effect on phase transition temperature Tm of DPPC (in words): surfactant 0 to 20 μM, DPH-labelled DPPC vesicles. An outline of the steps:
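DPPC large unilamellar vesicles were made with DPH at a lipid:DPH molar ratio of 500:1 and surfactant at 0–20 μM, mixed in chloroform and dried. They were hydrated in water above 50 °C for 1 h and extruded 15 times at 50 °C. Anisotropy was read at λex 350/λem 452 nm while cooling from 50 °C to 20 °C at 0.2 °C/min. Tm was taken from anisotropy-temperature plots and K from the Tm shift (ΔHm 31.38 kJ·mol-1). Run in triplicate.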

A further data set relates to B16 melanoma cell line. As to conditions: 48 h exposure; cited from earlier work.
The subject of another data set is human erythrocytes. As to conditions: cited from earlier work.
Setting [5] is: read-out: Haemolytic activity EC50 20 % serum, rabbit red blood cells, PBS containing 20% fetal bovine serum.
[6] abbreviates: read-out: Haemolytic activity EC50 without serum, rabbit red blood cells 2% in PBS, without serum.
The mark [7] stands for this setting: at 3.3 mM (highest concentration), without serum.

With `CCCCCCCO[C@@H]1O[C@H](CO)[C@H](O)[C@H](O)[C@H]1O` [β-15a], the EC50 in data set [1] is more than 250 µM; in the data set with Rabbit red blood cells [2] (setting [5]), more than 3300 µM; in the data set with Rabbit red blood cells [2] (setting [6]), more than 3300 µM.
With `CCCCCCCCCCCCCCCCCO[C@@H]1O[C@H](CO)[C@@H](O)[C@H](O)[C@H]1O` [β-13e], the “Apoptosis (in words)” value in the data set with B16F10 cells is listed as “induced apoptosis”. In the data set with Rabbit red blood cells [3], the “Haemolysis, percentage in parentheses after >3.3 mM, 20 % serum” value is listed as 5%.
On to `CCCCCCCO[C@@H]1O[C@H](CO)[C@@H](O)[C@H](O)[C@H]1O` [β-13a, Heptyl-β-D-glucopyranoside], for which, in data set [1], the “Cytotoxicity (in words)” value is recorded as “insignificant” and the EC50 is more than 250 µM. Further, in data set [4], the “Membrane partition coefficient K (DPPC bilayers / aqueous phase)” value was 4.61×10^4 and the “Effect on phase transition temperature Tm of DPPC (in words)” value (“Effect” below) is recorded as “decreased the phase transition temperature of DPPC only slightly”. Moreover, the “Haemolytic activity (in words)” value in the data set on Rabbit red blood cells [2] (rabbit red blood cells) is reported as “essentially nonhaemolytic”. Also, the half-maximal effective concentration (EC50) in the data set with Rabbit red blood cells [2] (setting [5]) is more than 3300 µM. Also, the concentration giving a half-maximal response (EC50) in the data set with Rabbit red blood cells [2] (setting [6]) is more than 3300 µM.
Take `CCCCCCCCCCCCCCCCCO[C@H]1O[C@H](CO)[C@@H](O)[C@H](O)[C@H]1O` [α-13e]: the EC50 in data set [1] is 37 µM; in the data set with Rabbit red blood cells [2] (setting [5]) it was more than 3300 µM; in the data set on Rabbit red blood cells [2] (setting [6]), more than 3300 µM. Moreover, the “Haemolysis, percentage in parentheses after >3.3 mM, without serum” value (from here on “Haemolysis, percentage … without serum”) in the data set on Rabbit red blood cells [2] (setting [7]) turned out to be 25%.
Consider `CCCCCCCCCCCCCCCCCCCO[C@H]1O[C@H](CO)[C@@H](O)[C@H](O)[C@H]1O` [α-13g, nonadecyl α-D-glucopyranoside], for which the “Cytotoxicity (in words)” value in data set [1] is reported as “did not show a cytotoxic effect”. Also, the EC50 in data set [1] is more than 250 µM; with Rabbit red blood cells [2] (setting [5]) it was more than 3300 µM; in the data set on Rabbit red blood cells [2] (setting [6]) it was more than 3300 µM. For the same compound, in the data set with Rabbit red blood cells [2] (rabbit red blood cells), the “Haemolytic activity (in words)” value was “not haemolytic”.
`CCCCCCCCS[C@@H]1O[C@H](CO)[C@@H](O)[C@H](O)[C@H]1O` [OTG, Octylthioglucoside, reference compound]: the results for the EC50 (in data set [1]; in the data set on Rabbit red blood cells [2] (setting [5]); in the data set on Rabbit red blood cells [2] (setting [6])) were more than 250 µM, 3000 µM and 500 µM, respectively.
With `OC[C@H]1O[C@@H](OCCC(F)(F)C(F)(F)C(F)(F)C(F)(F)C(F)(F)C(F)(F)C(F)(F)C(F)(F)C(F)(F)C(F)(F)F)[C@H](O)[C@@H](O)[C@@H]1O` [3,3,4,4,5,5,6,6,7,7,8,8,9,9,10,10,11,11,12,12,12-heneicosafluoro-dodecyl-β-D-glucopyranoside], the “Toxicity at 50 μM (in words)” value in the data set on B16 melanoma cell line is given as “nontoxic”.
As to `CCCCCCCCCCCCCCCCO[C@@H]1O[C@H](CO)[C@@H](O[C@H]2O[C@H](CO)[C@@H](O)[C@H](O)[C@H]2O)[C@H](O)[C@H]1O` [β-17b], the EC50 in data set [1] is 67 µM; in the data set with Rabbit red blood cells [2] (setting [5]), 150 µM; in the data set with Rabbit red blood cells [2] (setting [6]), 30 µM. Also, in the data set on Rabbit red blood cells [2] (rabbit red blood cells), the “Haemolytic activity (in words)” value is reported as “most haemolytic compound under investigation”.
For `OCC1OC(OCCC(F)(F)C(F)(F)C(F)(F)C(F)(F)C(F)(F)C(F)(F)C(F)(F)C(F)(F)C(F)(F)C(F)(F)F)C(O)C(O)C1O` [corresponding β-D-galactopyranoside], the “Toxicity at 50 μM (in words)” value with B16 melanoma cell line is “displayed some toxicity”.
As for `CCCCCCCCCCCCO[C@@H]1O[C@H](CO)[C@@H](O[C@H]2O[C@H](CO)[C@@H](O)[C@H](O)[C@H]2O)[C@H](O)[C@H]1O` [C12 maltopyranoside], the “Lowest concentration causing lysis of human erythrocytes” value in the data set with human erythrocytes was 58 µM.
Regarding `CCCCCCCCCCCCCCCCO[C@@H]1O[C@H](CO)[C@@H](O)[C@H](O)[C@H]1O` [β-13d, hexadecyl β-D-glucopyranoside], in data set [4], the “Membrane partition coefficient K (DPPC bilayers / aqueous phase)” value was 2.78×10^5 and the “Effect” value is reported as “decreased linearly over the entire concentration range investigated”.
Consider `CCCCCCCCCCCCCCCCO[C@H]1O[C@H](CO)[C@@H](O)[C@H](O)[C@H]1O` [α-13d], for which the EC50 in data set [1] is 70 µM; in the data set with Rabbit red blood cells [2] (setting [5]), more than 3300 µM; in the data set on Rabbit red blood cells [2] (setting [6]), more than 3300 µM. For the same compound, the “Haemolysis, percentage … without serum” value in the data set on Rabbit red blood cells [2] (setting [7]) worked out at 20%.
For the compound `CCCCCCCCCCCCCCO[C@H]1O[C@H](CO)[C@@H](O)[C@H](O)[C@H]1O` [α-13b], the results for the EC50 (in data set [1]; in the data set with Rabbit red blood cells [2] (setting [5]); in the data set on Rabbit red blood cells [2] (setting [6])) were 53 µM, more than 3300 µM and 2500 µM, respectively. For the same compound, in the data set on Rabbit red blood cells [2] (at 3.3 mM (highest concentration), 20 % serum), the “Haemolysis, percentage in parentheses after >3.3 mM, 20 % serum” value is reported as 30%.
Take `CCCCCCCCCCCCCCCCO[C@@H]1O[C@H](CO)[C@H](O)[C@H](O)[C@H]1O` [β-15b, hexadecyl β-D-galactopyranoside]: the 50% effective concentration (EC50) in data set [1] is more than 250 µM; in the data set on Rabbit red blood cells [2] (setting [5]) it was more than 3300 µM; in the data set with Rabbit red blood cells [2] (setting [6]) it was more than 3300 µM. The “Membrane partition coefficient K (DPPC bilayers / aqueous phase)” value in data set [4] is given as 5.15×10^5. Moreover, in data set [4], the “Effect” value was “linear decrease in Tm up to a surfactant concentration of 7 μM and an approximately constant Tm at concentrations ≥ 10 μM”. Besides, the “Haemolysis, percentage … without serum” value with Rabbit red blood cells [2] (setting [7]) is 40%.

A word on the EC50: it is the concentration at which the effect is half-maximal.
